# Reference: paper PMC6594083 (Diabetes, Obesity & Metabolism, 2019)
# “And” between values parts separate entries of the source, which are not always exact repeats. Equal values may be shown once. Read-outs that look alike come from different tables or passages of the source.
# What was measured:
# Type in all cases: in vivo, human (Japanese patients)
# [1] = system: Japanese patients with type 1 diabetes mellitus; assay: Safety: treatment-emergent adverse events incl. hypoglycaemia
# How it was run: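 Self-monitored blood glucose was checked four times daily, before each meal and at bedtime. A value ≤70 mg/dL (≤3.89 mmol/L) was recorded as a hypoglycaemia adverse event. Adverse events were coded by MedDRA version 18.0 in all dosed patients.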
# [2] = system: Japanese patients with type 1 diabetes mellitus; conditions: Day 15; for Glycoalbumin, AMD (95% CI): adjusted mean difference to placebo; for Body weight, mean change from baseline / Glycoalbumin, mean change from baseline: mean ± SD
# How it was run: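 Glycoalbumin and body weight were taken as change from baseline to day 15. Differences from placebo came from an analysis of covariance with baseline as covariate, with 95% CI. Analysed in patients with day-14 pharmacodynamic data.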
# [3] = system: Japanese patients with type 1 diabetes mellitus; assay: Safety: serum ketone levels; conditions: for Blood ketone body in patient with AE blood ketone body increased: person; for Mean (SD) change in total serum ketones: baseline until end of treatment
# How it was run: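 Total serum ketones, acetoacetic acid and 3-hydroxybutyric acid were measured at screening, predose on treatment days 1 (baseline), 2, 3, 14 and 15, and in the post-treatment period. Ketone increases were reported as adverse events.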
# [4] = system: Japanese patients with type 1 diabetes mellitus; assay: Concomitant insulin daily dose; conditions: day 14
# How it was run: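 Japanese type 1 diabetes patients on insulin; randomized, double-blind, placebo-controlled. Insulin was adjusted by usual clinical practice on physician instruction, with a cut considered if self-monitored glucose fell below 80 mg/dL. Basal, bolus and total daily units recorded; change from baseline to day 14.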
# [5] = Pharmacokinetics of ipragliflozin; conditions: human, plasma, oral, AUC24h, day 14, mean ± SD
# How it was run: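 Patients were hospitalized days −2 to 3 and days 13 to 15. […] The analysis set was patients dosed with at least one drug-concentration sample.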
structure (smiles),measurement,setting,value
OC[C@H]1O[C@@H](c2ccc(F)c(Cc3cc4ccccc4s3)c2)[C@H](O)[C@@H](O)[C@@H]1O [ipragliflozin],"Hypoglycaemia, Asymptomatic",[1]; 25 mg/day (n = 10),10 (100.0) patients (%)
same,"Hypoglycaemia, Asymptomatic, number of events",[1]; 25 mg/day (n = 10),44 events
same,"Hypoglycaemia, Documented symptomatic",[1]; 25 mg/day (n = 10),8 (80.0) patients (%)
same,"Hypoglycaemia, Documented symptomatic, number of events",[1]; 25 mg/day (n = 10),58 events
same,"Hypoglycaemia, Drug‐related",[1]; 25 mg/day (n = 10),10 (100.0) patients (%)
same,"Hypoglycaemia, Drug‐related, number of events",[1]; 25 mg/day (n = 10),83 events
same,"Hypoglycaemia, Major",[1]; 25 mg/day (n = 10),0 patients (%)
same,"Hypoglycaemia, Mild, number of events",[1]; 25 mg/day (n = 10),102 events
same,"Hypoglycaemia, Moderate",[1]; 25 mg/day (n = 10),1 (10.0) patients (%)
same,"Hypoglycaemia, Moderate, number of events",[1]; 25 mg/day (n = 10),1 events
same,"Hypoglycaemia, Probable symptomatic",[1]; 25 mg/day (n = 10),0 patients (%)
same,"Hypoglycaemia, Relative",[1]; 25 mg/day (n = 10),1 (10.0) patients (%)
same,"Hypoglycaemia, Relative, number of events",[1]; 25 mg/day (n = 10),1 events
same,"Hypoglycaemia, Serious",[1]; 25 mg/day (n = 10),0 patients (%)
same,"Hypoglycaemia, Severe",[1]; 25 mg/day (n = 10),0 patients (%)
same,TEAE Beta 2 microglobulin increased,[1]; 25 mg/day (n = 10),1 (10.0) patients (%)
same,TEAE Blood bilirubin increased,[1]; 25 mg/day (n = 10),1 (10.0) patients (%)
same,TEAE Blood ketone body increased,[1]; 25 mg/day (n = 10),1 (10.0) patients (%)
same,TEAE Constipation,[1]; 25 mg/day (n = 10),0 patients (%)
same,TEAE Decreased appetite,[1]; 25 mg/day (n = 10),0 patients (%)
same,TEAE Gastroenteritis,[1]; 25 mg/day (n = 10),1 (10.0) patients (%)
same,TEAE Headache,[1]; 25 mg/day (n = 10),0 patients (%)
same,TEAE Hemorrhoidal hemorrhage,[1]; 25 mg/day (n = 10),0 patients (%)
same,TEAE Hyperglycaemia,[1]; 25 mg/day (n = 10),0 patients (%)
same,TEAE Hypoglycaemia,[1]; 25 mg/day (n = 10),10 (100.0) patients (%)
same,"TEAE Hypoglycaemia, number of events",[1]; 25 mg/day (n = 10),103 events
same,TEAE Nasopharyngitis,[1]; 25 mg/day (n = 10),1 (10.0) patients (%)
same,TEAE Overall,[1]; 25 mg/day (n = 10),10 (100.0) patients (%)
same,TEAE Papule,[1]; 25 mg/day (n = 10),0 patients (%)
same,TEAE Pollakiuria,[1]; 25 mg/day (n = 10),0 patients (%)
same,TEAE Pyrexia,[1]; 25 mg/day (n = 10),0 patients (%)
same,TEAE Upper respiratory tract infection,[1]; 25 mg/day (n = 10),0 patients (%)
same,TEAE Urine ketone body present,[1]; 25 mg/day (n = 10),0 patients (%)
same,TEAE Vomiting,[1]; 25 mg/day (n = 10),0 patients (%)
same,"Hypoglycaemia, Asymptomatic",[1]; 50 mg/day (n = 12),9 (75.0) patients (%)
same,"Hypoglycaemia, Asymptomatic, number of events",[1]; 50 mg/day (n = 12),34 events
same,"Hypoglycaemia, Documented symptomatic",[1]; 50 mg/day (n = 12),11 (91.7) patients (%)
same,"Hypoglycaemia, Documented symptomatic, number of events",[1]; 50 mg/day (n = 12),96 events
same,"Hypoglycaemia, Drug‐related",[1]; 50 mg/day (n = 12),12 (100.0) patients (%)
same,"Hypoglycaemia, Drug‐related, number of events",[1]; 50 mg/day (n = 12),122 events
same,"Hypoglycaemia, Major",[1]; 50 mg/day (n = 12),0 patients (%)
same,"Hypoglycaemia, Mild, number of events",[1]; 50 mg/day (n = 12),141 events
same,"Hypoglycaemia, Moderate",[1]; 50 mg/day (n = 12),1 (8.3) patients (%)
same,"Hypoglycaemia, Moderate, number of events",[1]; 50 mg/day (n = 12),3 events
same,"Hypoglycaemia, Probable symptomatic",[1]; 50 mg/day (n = 12),3 (25.0) patients (%)
same,"Hypoglycaemia, Probable symptomatic, number of events",[1]; 50 mg/day (n = 12),3 events
same,"Hypoglycaemia, Relative",[1]; 50 mg/day (n = 12),4 (33.3) patients (%)
same,"Hypoglycaemia, Relative, number of events",[1]; 50 mg/day (n = 12),11 events
same,"Hypoglycaemia, Serious",[1]; 50 mg/day (n = 12),0 patients (%)
same,"Hypoglycaemia, Severe",[1]; 50 mg/day (n = 12),0 patients (%)
same,TEAE Beta 2 microglobulin increased,[1]; 50 mg/day (n = 12),0 patients (%)
same,TEAE Blood bilirubin increased,[1]; 50 mg/day (n = 12),0 patients (%)
same,TEAE Blood ketone body increased,[1]; 50 mg/day (n = 12),1 (8.3) patients (%)
same,TEAE Constipation,[1]; 50 mg/day (n = 12),1 (8.3) patients (%)
same,TEAE Decreased appetite,[1]; 50 mg/day (n = 12),1 (8.3) patients (%)
same,TEAE Gastroenteritis,[1]; 50 mg/day (n = 12),0 patients (%)
same,TEAE Headache,[1]; 50 mg/day (n = 12),0 patients (%)
same,TEAE Hemorrhoidal hemorrhage,[1]; 50 mg/day (n = 12),0 patients (%)
same,TEAE Hyperglycaemia,[1]; 50 mg/day (n = 12),1 (8.3) patients (%)
same,TEAE Hypoglycaemia,[1]; 50 mg/day (n = 12),12 (100.0) patients (%)
same,"TEAE Hypoglycaemia, number of events",[1]; 50 mg/day (n = 12),144 events
same,TEAE Nasopharyngitis,[1]; 50 mg/day (n = 12),1 (8.3) patients (%)
same,TEAE Overall,[1]; 50 mg/day (n = 12),12 (100.0) patients (%)
same,TEAE Papule,[1]; 50 mg/day (n = 12),1 (8.3) patients (%)
same,TEAE Pollakiuria,[1]; 50 mg/day (n = 12),1 (8.3) patients (%)
same,TEAE Pyrexia,[1]; 50 mg/day (n = 12),1 (8.3) patients (%)
same,TEAE Upper respiratory tract infection,[1]; 50 mg/day (n = 12),0 patients (%)
same,TEAE Urine ketone body present,[1]; 50 mg/day (n = 12),1 (8.3) patients (%)
same,TEAE Vomiting,[1]; 50 mg/day (n = 12),1 (8.3) patients (%)
same,"Hypoglycaemia, Asymptomatic",[1]; 100 mg/day (n = 10),9 (90.0) patients (%)
same,"Hypoglycaemia, Asymptomatic, number of events",[1]; 100 mg/day (n = 10),60 events
same,"Hypoglycaemia, Documented symptomatic",[1]; 100 mg/day (n = 10),7 (70.0) patients (%)
same,"Hypoglycaemia, Documented symptomatic, number of events",[1]; 100 mg/day (n = 10),25 events
same,"Hypoglycaemia, Drug‐related",[1]; 100 mg/day (n = 10),9 (90.0) patients (%)
same,"Hypoglycaemia, Drug‐related, number of events",[1]; 100 mg/day (n = 10),77 events
same,"Hypoglycaemia, Major",[1]; 100 mg/day (n = 10),0 patients (%)
same,"Hypoglycaemia, Mild, number of events",[1]; 100 mg/day (n = 10),85 events
same,"Hypoglycaemia, Moderate",[1]; 100 mg/day (n = 10),0 patients (%)
same,"Hypoglycaemia, Probable symptomatic",[1]; 100 mg/day (n = 10),0 patients (%)
same,"Hypoglycaemia, Relative",[1]; 100 mg/day (n = 10),0 patients (%)
same,"Hypoglycaemia, Serious",[1]; 100 mg/day (n = 10),0 patients (%)
same,"Hypoglycaemia, Severe",[1]; 100 mg/day (n = 10),0 patients (%)
same,TEAE Beta 2 microglobulin increased,[1]; 100 mg/day (n = 10),0 patients (%)
same,TEAE Blood bilirubin increased,[1]; 100 mg/day (n = 10),0 patients (%)
same,TEAE Blood ketone body increased,[1]; 100 mg/day (n = 10),2 (20.0) patients (%)
same,TEAE Constipation,[1]; 100 mg/day (n = 10),0 patients (%)
same,TEAE Decreased appetite,[1]; 100 mg/day (n = 10),0 patients (%)
same,TEAE Gastroenteritis,[1]; 100 mg/day (n = 10),0 patients (%)
same,TEAE Headache,[1]; 100 mg/day (n = 10),0 patients (%)
same,TEAE Hemorrhoidal hemorrhage,[1]; 100 mg/day (n = 10),0 patients (%)
same,TEAE Hyperglycaemia,[1]; 100 mg/day (n = 10),0 patients (%)
same,TEAE Hypoglycaemia,[1]; 100 mg/day (n = 10),9 (90.0) patients (%)
same,"TEAE Hypoglycaemia, number of events",[1]; 100 mg/day (n = 10),85 events
same,TEAE Nasopharyngitis,[1]; 100 mg/day (n = 10),0 patients (%)
same,TEAE Overall,[1]; 100 mg/day (n = 10),9 (90.0) patients (%)
same,TEAE Papule,[1]; 100 mg/day (n = 10),0 patients (%)
same,TEAE Pollakiuria,[1]; 100 mg/day (n = 10),0 patients (%)
same,TEAE Pyrexia,[1]; 100 mg/day (n = 10),0 patients (%)
same,TEAE Upper respiratory tract infection,[1]; 100 mg/day (n = 10),1 (10.0) patients (%)
same,TEAE Urine ketone body present,[1]; 100 mg/day (n = 10),1 (10.0) patients (%)
same,TEAE Vomiting,[1]; 100 mg/day (n = 10),0 patients (%)
same,"Deaths, serious TEAEs, TEAEs leading to discontinuation","[1]; 25, 50, 100 mg/day for 14 days","no deaths, other serious TEAEs, or TEAEs leading to discontinuation"
same,Ketoacidosis,"[1]; 25, 50, 100 mg/day for 14 days",no ketoacidosis was observed
same,"Glycoalbumin, AMD (95% CI)",[2]; 25 mg/day,"−2.17% and −2.17 (−3.84, −0.51) %"
same,"Body weight, mean change from baseline",[2]; 25 mg/day,-0.83 ± 0.48 kg
same,"Glycoalbumin, mean change from baseline",[2]; 25 mg/day,−2.67 ± 2.30%
same,"Glycoalbumin, AMD (95% CI)",[2]; 50 mg/day,"−2.03% and −2.03 (−3.58, −0.48) %"
same,"Body weight, mean change from baseline",[2]; 50 mg/day,-1.18 ± 1.06 kg
same,"Glycoalbumin, mean change from baseline",[2]; 50 mg/day,−2.53 ± 1.52%
same,"Body weight, mean change from baseline",[2]; 100 mg/day,-0.94 ± 0.89 kg
same,"Glycoalbumin, mean change from baseline",[2]; 100 mg/day,−2.95 ± 2.24%
same,Blood ketone body in patient with AE blood ketone body increased,"[3]; 25 mg group, day 15, 24 hours postdose",991 µmol/L
same,Mean (SD) change in total serum ketones,[3]; 25 mg/day,173.38 (267.48) μmol/L
same,Blood ketone body in patient with AE blood ketone body increased,"[3]; 50 mg group, day 15, 24 hours postdose",968 µmol/L
same,Mean (SD) change in total serum ketones,[3]; 50 mg/day,357.07 (294.41) μmol/L
same,Blood ketone body in patient with AE blood ketone body increased,"[3]; 100 mg group, day 2, predose",1200 µmol/L
same,Blood ketone body in patient with AE blood ketone body increased,"[3]; 100 mg group, day 15, 24 hours postdose",1770 µmol/L
same,Mean (SD) change in total serum ketones,[3]; 100 mg/day,233.18 (387.35) μmol/L
same,"Total daily insulin dose, % change from baseline (SD)",[4]; 25 mg/day,−14.77 ± 14.04%
same,"Total daily insulin dose, % change from baseline (SD)",[4]; 50 mg/day,−18.40 ± 12.49%
same,"Total daily insulin dose, % change from baseline (SD)",[4]; 100 mg/day,−19.25 ± 16.77%
same,AUC(0-t),"[5]; 25 mg/day, 25 mg/day",2510 ± 495 ng·h/mL
same,AUC(0-t),"[5]; 50 mg/day, 50 mg/day",5790 ± 1130 ng·h/mL
